# Experimental data taken from ChEMBL document CHEMBL1132173, “Novel derivatives of 2-pyridinemethylamine as selective, potent, and orally active agonists at 5-HT1A receptors” (J Med Chem, 1999).
# Test system: Rattus norvegicus
# Experiment: Induction of lower lip retraction in rat 60 min after administration, effective peroral dose determined in vivo
# Format: functional
# Settings: po, 1 h
# How it was run: (§1)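 Observed in 10 min windows centred 15 and 60 min post-dose, 10 s each minute, scoring lower lip retraction present or absent (0–10).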
row,SMILES,ED50 [mg/kg]
1,Cc1cc(CNCC2(F)CCN(C(=O)c3ccc(F)c(Cl)c3)CC2)nc(N(C)C)c1,0.89
2,CCc1ccc(CNCC2(F)CCN(C(=O)c3ccc(F)c(Cl)c3)CC2)nc1,1.8
3,O=C(c1ccc(F)c(Cl)c1)N1CCC(F)(CNCc2cccc(-c3cc[nH]n3)n2)CC1,0.32
4,Cc1ccc(N(C)C)nc1CNCC1(F)CCN(C(=O)c2ccc(F)c(Cl)c2)CC1,1.3
5,O=C(c1ccc(Cl)c(Cl)c1)N1CCC(F)(CNCc2cccc(N3CCC3)n2)CC1,0.45
6,O=C(c1ccc(Cl)c(Cl)c1)N1CCC(F)(CNCc2cccc(-c3ccco3)n2)CC1,0.32
7,CN(C)c1cccc(CNCC2(F)CCN(C(=O)c3cccc(Cl)c3)CC2)n1,0.32
8,Cc1ccc(CNCC2(F)CCN(C(=O)c3ccc(Cl)c(Cl)c3)CC2)nc1,0.62
9,CN(C)c1cccc(CNCC2(F)CCN(C(=O)c3ccc(Cl)c(Cl)c3)CC2)n1,0.32

# Target: D(2) dopamine receptor (Rattus norvegicus, UniProt P61169)
# Sequence (P61169 whole entry): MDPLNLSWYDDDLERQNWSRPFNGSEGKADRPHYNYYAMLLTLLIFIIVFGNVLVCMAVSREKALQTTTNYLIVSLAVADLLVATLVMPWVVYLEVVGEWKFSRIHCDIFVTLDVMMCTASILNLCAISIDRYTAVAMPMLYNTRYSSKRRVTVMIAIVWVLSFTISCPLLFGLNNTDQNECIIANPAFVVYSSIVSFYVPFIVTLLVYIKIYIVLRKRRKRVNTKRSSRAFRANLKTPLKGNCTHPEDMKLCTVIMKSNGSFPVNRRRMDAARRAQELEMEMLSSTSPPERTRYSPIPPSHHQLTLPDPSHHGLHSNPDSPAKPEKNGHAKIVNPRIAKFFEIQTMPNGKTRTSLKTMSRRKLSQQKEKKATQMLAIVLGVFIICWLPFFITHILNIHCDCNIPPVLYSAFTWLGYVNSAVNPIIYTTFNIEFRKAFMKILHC
# Experiment: Binding affinity towards Dopamine receptor D2 in rat striatum using YM-09151-2 as a radioligand
# Format: tissue-based
# Settings: not given
# How it was run: (§2)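 Rat tissue membranes, competition against radioligand at 23 °C. Nonspecific binding: 5-HT for 5-HT1A (30 min), (+)-butaclamol for D2 (60 min), phentolamine for α1 (30 min). Tris HCl 50 mM pH 7.4 buffers. Filtration through glass-fibre filters, then scintillation counting. Run in triplicate; IC50 by nonlinear regression; Ki by Cheng–Prusoff; mean pKi of three determinations.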
row,Ki [nM],SMILES
1,309,O=C(c1ccc(Cl)c(Cl)c1)N1CCC(F)(CNCc2cccc(N3CCC3)n2)CC1
2,1200,O=C(c1ccc(Cl)c(Cl)c1)N1CCC(F)(CNCc2cccc(-c3ccco3)n2)CC1
3,617,CN(C)c1cccc(CNCC2(F)CCN(C(=O)c3cccc(Cl)c3)CC2)n1

# Test system: Rattus norvegicus
# Experiment: Effective intraperitoneal dose in vivo in rat after 15 mins to induce lower lip retraction
# Format: functional
# Settings: ip, 0.25 h
# How it was run: as §1
row,SMILES,ED50 [mg/kg]
1,Cc1cc(CNCC2(F)CCN(C(=O)c3ccc(F)c(Cl)c3)CC2)nc(N(C)C)c1,0.32
2,CCc1ccc(CNCC2(F)CCN(C(=O)c3ccc(F)c(Cl)c3)CC2)nc1,1.3
3,O=C(c1ccc(F)c(Cl)c1)N1CCC(F)(CNCc2cccc(-c3cc[nH]n3)n2)CC1,0.32
4,Cc1ccc(N(C)C)nc1CNCC1(F)CCN(C(=O)c2ccc(F)c(Cl)c2)CC1,0.63
5,O=C(c1ccc(Cl)c(Cl)c1)N1CCC(F)(CNCc2cccc(N3CCC3)n2)CC1,0.32
6,O=C(c1ccc(Cl)c(Cl)c1)N1CCC(F)(CNCc2cccc(-c3ccco3)n2)CC1,0.16
7,CN(C)c1cccc(CNCC2(F)CCN(C(=O)c3cccc(Cl)c3)CC2)n1,0.08
8,CN(C)c1cccc(CNCC2(F)CCN(C(=O)c3ccc(Cl)c(Cl)c3)CC2)n1,0.62

# Target: T1, Adrenergic receptor alpha-1 (Rattus norvegicus, UniProt P15823+P23944+P43140)
# T1 sequence (P15823 whole entry): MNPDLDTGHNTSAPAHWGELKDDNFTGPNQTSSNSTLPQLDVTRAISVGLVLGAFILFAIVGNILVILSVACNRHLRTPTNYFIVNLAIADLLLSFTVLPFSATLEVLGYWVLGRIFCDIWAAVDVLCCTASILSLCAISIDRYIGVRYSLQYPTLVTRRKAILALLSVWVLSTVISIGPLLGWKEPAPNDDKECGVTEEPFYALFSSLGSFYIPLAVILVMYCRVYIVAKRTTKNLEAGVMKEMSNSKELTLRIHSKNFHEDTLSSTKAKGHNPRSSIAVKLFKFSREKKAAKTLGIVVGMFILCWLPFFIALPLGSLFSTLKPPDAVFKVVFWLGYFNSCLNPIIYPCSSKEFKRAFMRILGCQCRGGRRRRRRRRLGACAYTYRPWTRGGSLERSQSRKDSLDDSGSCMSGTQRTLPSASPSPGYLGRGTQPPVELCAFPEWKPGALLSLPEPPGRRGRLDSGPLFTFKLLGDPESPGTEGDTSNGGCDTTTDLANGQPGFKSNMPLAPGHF
# T1 sequence (P23944 whole entry): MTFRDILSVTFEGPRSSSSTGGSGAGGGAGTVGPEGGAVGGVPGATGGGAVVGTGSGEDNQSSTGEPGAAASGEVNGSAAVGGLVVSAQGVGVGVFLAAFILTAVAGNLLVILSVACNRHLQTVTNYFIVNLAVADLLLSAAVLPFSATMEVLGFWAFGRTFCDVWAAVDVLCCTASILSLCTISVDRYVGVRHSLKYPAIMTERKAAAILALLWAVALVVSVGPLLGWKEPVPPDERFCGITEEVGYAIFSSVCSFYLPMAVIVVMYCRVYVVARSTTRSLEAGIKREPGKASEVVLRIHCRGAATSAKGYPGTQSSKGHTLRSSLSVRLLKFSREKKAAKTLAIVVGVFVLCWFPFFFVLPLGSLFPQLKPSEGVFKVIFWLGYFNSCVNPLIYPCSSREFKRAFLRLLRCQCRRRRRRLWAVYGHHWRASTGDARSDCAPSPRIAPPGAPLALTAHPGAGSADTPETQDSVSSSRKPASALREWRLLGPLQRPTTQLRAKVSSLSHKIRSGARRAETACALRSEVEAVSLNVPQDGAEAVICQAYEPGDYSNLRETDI
# T1 sequence (P43140 whole entry): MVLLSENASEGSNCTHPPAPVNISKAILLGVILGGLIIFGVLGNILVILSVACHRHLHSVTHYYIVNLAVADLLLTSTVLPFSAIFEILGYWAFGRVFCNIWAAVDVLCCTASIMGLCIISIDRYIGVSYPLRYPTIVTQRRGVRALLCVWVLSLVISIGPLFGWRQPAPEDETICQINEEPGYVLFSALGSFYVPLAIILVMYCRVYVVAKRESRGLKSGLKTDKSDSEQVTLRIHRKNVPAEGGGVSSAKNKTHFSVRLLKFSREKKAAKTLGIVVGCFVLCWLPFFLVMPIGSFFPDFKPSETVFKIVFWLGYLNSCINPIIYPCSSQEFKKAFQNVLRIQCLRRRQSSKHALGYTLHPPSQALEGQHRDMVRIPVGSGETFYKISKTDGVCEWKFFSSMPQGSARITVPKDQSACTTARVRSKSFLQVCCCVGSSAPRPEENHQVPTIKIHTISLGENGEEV
# Experiment: Binding affinity towards Alpha-1 adrenergic receptor using prazosin as a radioligand in rat cortex
# Settings: not given
# How it was run: as §2
row,Log Ki,SMILES
1,-6.35,O=C(c1ccc(Cl)c(Cl)c1)N1CCC(F)(CNCc2cccc(N3CCC3)n2)CC1
2,-6.39,O=C(c1ccc(Cl)c(Cl)c1)N1CCC(F)(CNCc2cccc(-c3ccco3)n2)CC1
3,-6.81,CN(C)c1cccc(CNCC2(F)CCN(C(=O)c3cccc(Cl)c3)CC2)n1
4,-6.76,CN(C)c1cccc(CNCC2(F)CCN(C(=O)c3ccc(Cl)c(Cl)c3)CC2)n1

# Test system: Rattus norvegicus
# Experiment: Effective intraperitoneal dose in vivo in rat after 60 mins to induce lower lip retraction
# Format: functional
# Settings: ip, 1 h
# How it was run: as §1
row,SMILES,ED50 [mg/kg]
1,O=C(c1ccc(Cl)c(Cl)c1)N1CCC(F)(CNCc2cccc(N3CCC3)n2)CC1,0.45
2,O=C(c1ccc(Cl)c(Cl)c1)N1CCC(F)(CNCc2cccc(-c3ccco3)n2)CC1,0.23
3,CN(C)c1cccc(CNCC2(F)CCN(C(=O)c3cccc(Cl)c3)CC2)n1,0.11
4,CN(C)c1cccc(CNCC2(F)CCN(C(=O)c3ccc(Cl)c(Cl)c3)CC2)n1,0.45

# Target: T2, 5-hydroxytryptamine receptor 1A (Rattus norvegicus, UniProt P19327)
# T2 sequence (P19327 whole entry): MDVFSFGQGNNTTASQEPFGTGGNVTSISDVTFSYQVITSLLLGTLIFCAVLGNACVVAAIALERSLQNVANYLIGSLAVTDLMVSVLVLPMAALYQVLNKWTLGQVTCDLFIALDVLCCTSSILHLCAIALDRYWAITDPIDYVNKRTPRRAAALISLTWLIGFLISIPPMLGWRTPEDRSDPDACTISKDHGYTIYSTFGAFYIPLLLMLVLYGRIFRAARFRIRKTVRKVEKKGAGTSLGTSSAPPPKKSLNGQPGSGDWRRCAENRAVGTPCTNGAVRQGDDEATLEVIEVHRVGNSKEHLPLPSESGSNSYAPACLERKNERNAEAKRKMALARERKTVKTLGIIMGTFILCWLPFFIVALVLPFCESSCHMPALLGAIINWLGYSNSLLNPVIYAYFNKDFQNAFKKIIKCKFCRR
# Experiment: Binding affinity towards 5-hydroxytryptamine 1A receptor in rat cortex using [3H]8-OH-DPAT as a radioligand
# Settings: not given
# How it was run: as §2
row,SMILES,Ki [nM]
1,Cc1cc(CNCC2(F)CCN(C(=O)c3ccc(F)c(Cl)c3)CC2)nc(N(C)C)c1,0.562
2,CCc1ccc(CNCC2(F)CCN(C(=O)c3ccc(F)c(Cl)c3)CC2)nc1,8.91
3,Cc1ccc(N(C)C)nc1CNCC1(F)CCN(C(=O)c2ccc(F)c(Cl)c2)CC1,0.468
4,O=C(c1ccc(Cl)c(Cl)c1)N1CCC(F)(CNCc2cccc(-c3ccco3)n2)CC1,1.05

# Next, values leading:
row,Ki [nM],SMILES
1,0.2,O=C(c1ccc(Cl)c(Cl)c1)N1CCC(F)(CNCc2cccc(N3CCC3)n2)CC1
2,0.0977,CN(C)c1cccc(CNCC2(F)CCN(C(=O)c3cccc(Cl)c3)CC2)n1

# Target: T3, 5-hydroxytryptamine receptor 1A (Homo sapiens, UniProt P08908)
# T3 sequence (P08908 whole entry): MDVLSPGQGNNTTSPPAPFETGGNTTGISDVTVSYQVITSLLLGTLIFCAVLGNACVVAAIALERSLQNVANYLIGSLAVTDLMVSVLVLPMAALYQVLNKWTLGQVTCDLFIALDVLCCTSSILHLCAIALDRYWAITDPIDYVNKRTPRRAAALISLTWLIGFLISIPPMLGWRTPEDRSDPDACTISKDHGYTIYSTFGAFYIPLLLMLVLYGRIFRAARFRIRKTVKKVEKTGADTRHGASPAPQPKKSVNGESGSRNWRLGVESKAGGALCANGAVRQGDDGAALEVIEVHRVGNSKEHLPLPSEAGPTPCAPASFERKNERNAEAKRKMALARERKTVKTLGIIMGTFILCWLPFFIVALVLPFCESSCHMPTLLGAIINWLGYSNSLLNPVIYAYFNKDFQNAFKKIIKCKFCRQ
# Experiment: In vitro effective concentration required to inhibit forskolin-stimulated cAMP levels in HA7 cells expressing human 5-HT1A receptor
# Format: functional, cell-based
# Settings: not given
# How it was run: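 HeLa HA7 cells stably expressing human 5-HT1A, at 80–90% confluency, antibiotic-free for 24 h. Preincubated 10 min at RT in DMEM/10 mM Hepes, then drug at 0.1 nM–100 µM with 100 µM forskolin and 100 µM IBMX for 10 min at RT. Stopped with 0.1 N HCl; cAMP by radioimmunoassay as % of forskolin control; pEC50.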
row,SMILES,EC50 [nM]
1,Cc1cc(CNCC2(F)CCN(C(=O)c3ccc(F)c(Cl)c3)CC2)nc(N(C)C)c1,33.1
2,CCc1ccc(CNCC2(F)CCN(C(=O)c3ccc(F)c(Cl)c3)CC2)nc1,407
3,O=C(c1ccc(F)c(Cl)c1)N1CCC(F)(CNCc2cccc(-c3cc[nH]n3)n2)CC1,0.724
4,Cc1ccc(N(C)C)nc1CNCC1(F)CCN(C(=O)c2ccc(F)c(Cl)c2)CC1,47.9
5,O=C(c1ccc(Cl)c(Cl)c1)N1CCC(F)(CNCc2cccc(-c3ccco3)n2)CC1,2.63
6,Cc1ccc(CNCC2(F)CCN(C(=O)c3ccc(Cl)c(Cl)c3)CC2)nc1,20.9

# The remaining lines, values ahead:
row,EC50 [nM],SMILES
1,10.7,O=C(c1ccc(Cl)c(Cl)c1)N1CCC(F)(CNCc2cccc(N3CCC3)n2)CC1
2,10,CN(C)c1cccc(CNCC2(F)CCN(C(=O)c3cccc(Cl)c3)CC2)n1
3,2.95,CN(C)c1cccc(CNCC2(F)CCN(C(=O)c3ccc(Cl)c(Cl)c3)CC2)n1
